# Bioassay records from PubChem.
# Only some compounds are listed: those with a hit (about 0.74% of all), similar ones and a draw of the others.
# RGS8-Gao – regulators of human RGS8-Galphao interaction | P09471 | multiplexed bead flow cytometry, RGS8-Galphao binding; actives lie on both sides | response (percent of control binding), % at 10 µM | actives 0.34% (n = 220,000); in the data active = response below about 60% or above about 140%; inactive = in between;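 note: Galphao activated as the GDP aluminium fluoride complex binding bead-coupled RGS8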
# Target sequence (P09471 whole entry, looked up): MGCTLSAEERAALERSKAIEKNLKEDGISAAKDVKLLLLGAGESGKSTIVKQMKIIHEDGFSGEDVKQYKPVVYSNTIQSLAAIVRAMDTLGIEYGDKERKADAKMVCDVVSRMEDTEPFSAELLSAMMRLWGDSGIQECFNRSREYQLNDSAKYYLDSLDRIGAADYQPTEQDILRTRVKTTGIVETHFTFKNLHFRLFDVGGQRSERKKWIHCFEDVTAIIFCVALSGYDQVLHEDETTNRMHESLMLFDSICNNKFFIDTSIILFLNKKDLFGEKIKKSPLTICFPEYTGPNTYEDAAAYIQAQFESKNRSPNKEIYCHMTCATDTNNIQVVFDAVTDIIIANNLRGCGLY
# Calb biofilm kill – mixture kills Candida albicans biofilm cells; actives 0.02% (n = 120,000); AID 1242; C. albicans biofilm persisters + clotrimazole, fluorescence viability; primary screen in compound mixtures of four per well; inhibition, % at 7.6 µM;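 active = inhibition above 30.3% in the primary screen of four-compound pools, then above 30% when the compound was retested; inconclusive = passed the primary limit but could not be retested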;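 note: compounds exposed to preformed 24 h biofilms for 48 h; 0% = untreated biofilm control and 100% = clotrimazole plus chlorhexidine kill blank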
#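 Incubation: 24 h biofilm formation, then 48 h compound exposure, 37 °C | Material: C. albicans biofilms | Buffer or medium: RPMI/MOPS medium, pH 7.0 | Measured by: 2-h Alamar Blue fluorescence, 535/590 nm excitation/emission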
# RGS4-Gao reg – human RGS4-Galphao interaction regulation; P09471; Multiplexed bead flow cytometry, RGS4-Galphao binding; actives lie on both sides; binding response (% of control), % at 10 µM; actives 0.33% (n = 220,000); in the data active = binding response below about 49% or above about 150%; inactive = in between;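 note: fluorescent Galphao activated with aluminum fluoride binding bead-coupled RGS4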
# RGS7-Gao – modulates binding of RGS7 to human Galphao | Multiplexed bead flow cytometry; actives lie on both sides | binding response (% of control), % at 10 µM | actives 0.35% (n = 220,000); in the data active = binding response below about 49% or above about 150%; inconclusive = no clear call, values can overlap the other calls; inactive = in between;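 note: fluorescent Galphao held in activated GDP-AlF4 state binding bead-coupled RGS7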
# RGS16-Gao – modulates binding between human RGS16 and Galphao | O15492+P09471 | bead-based flow cytometry RGS16-Galphao binding, fluorescence; actives lie on both sides | binding response (% of control), % at 10 µM | actives 0.38% (n = 220,000);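 note: Galphao activated by GDP with aluminum fluoride before binding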
# RGS4-Gao HTS – regulators of human RGS4-Galphao interaction | multiplexed bead flow cytometry, RGS–Galpha-o binding | shares compounds with RGS16-Gao | actives 99% (n = 1,600) | RGS4–Galpha-o binding response, % at 10 µM;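 note: fluorescently labeled Galpha-o bound to GDP with aluminium fluoride binding biotinylated RGS beads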
# Avidin counter – counter-screen: compounds disrupting biotin binding to avidin beads. shares compounds with RGS16-Gao. streptavidin beads, fluorescein-biotin binding, flow cytometry. inhibition, % at 10 µM. 1,700 tested, under 10 active. AID 1783;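 active = inhibition above 50%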;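 note: median green fluorescence of gated singlet beads compared with DMSO control wells; 0% = DMSO wells and 100% = complete loss of bead fluorescence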
# RGS8-Gao single – confirmation of regulators of human RGS8-Galphao interaction | shares compounds with RGS16-Gao | bead-based flow cytometry RGS8-Galphao binding, fluorescence; actives lie on both sides | binding response (% of control), % at 10 µM | actives 3% (n = 1,700); in the data active = binding response below about 72% or above about 130%; inactive = in between;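 note: Galphao activated as GDP AlF4 complex before binding bead RGS8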
# RGS7-Gao single – confirmation of regulators of human RGS7-Galphao interaction. shares compounds with RGS16-Gao. bead-based flow cytometry RGS7-Galphao binding; actives lie on both sides. response (percent of control binding), % at 10 µM. actives 7.8% (n = 1,700). AID 1837; in the data active = response below about 75% or above about 130%; inactive = in between;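 note: fluorescent Galphao activated with GDP and aluminum fluoride binding bead-coupled RGS7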
# RGS16-Gao conf – confirmation of regulators of human RGS16-Galphao interaction; shares compounds with RGS16-Gao; bead-based flow cytometry, RGS16-Galphao binding; actives lie on both sides; response (% of control binding), % at 10 µM; actives 4% (n = 1,700); in the data active = response below about 74% or above about 130%; inactive = in between;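 note: Galphao activated as the GDP aluminium fluoride complex binding bead-coupled RGS16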
# RGS4-Gao confirm – RGS4-Galphao interaction regulation, single point confirmation; shares compounds with RGS16-Gao; RGS4-Galphao binding, multiplexed bead flow cytometry; actives lie on both sides; binding response (% of control), % at 10 µM; actives 4% (n = 1,700); AID 1840; in the data active = binding response below about 74% or above about 130%; inactive = in between
# RGS19-Gao conf – RGS19-Galphao interaction regulation, single point confirmation | shares compounds with RGS16-Gao | response (percent of control binding), % at 10 µM | bead-based flow cytometry RGS19-Galphao binding; actives lie on both sides | actives 5% (n = 1,700) | AID 1841; in the data active = response below about 50% or above about 160%; inactive = in between;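 note: 100% = no compound control and 0% = blank background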
# Target sequence (P09471 whole entry, looked up): as above
# Target sequence (P49795 whole entry, looked up): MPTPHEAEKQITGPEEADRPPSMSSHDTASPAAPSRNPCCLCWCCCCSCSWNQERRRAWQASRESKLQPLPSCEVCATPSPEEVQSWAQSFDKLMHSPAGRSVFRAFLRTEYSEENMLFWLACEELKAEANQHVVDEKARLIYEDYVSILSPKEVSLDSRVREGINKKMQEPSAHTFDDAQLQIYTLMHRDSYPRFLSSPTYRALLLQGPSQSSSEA
# Active calls of the source: *; u = inconclusive; x = no result given; [ ] = dose if it differs, or a comment. Unless noted, the rule behind the calls is not given here.
SMILES,RGS8-Gao,Calb biofilm kill,RGS4-Gao reg,RGS7-Gao,RGS16-Gao,Avidin counter,RGS8-Gao single,RGS7-Gao single,RGS16-Gao conf,RGS4-Gao confirm,RGS19-Gao conf,others
CC(=O)Nc1ccccc1C(=O)C(=O)Nc1ccc(C)c(C)c1,127.2,18.0,109.6,109.4,250.7*[activator],-0.7,99.9,107.0,103.5,105.5,88.5,RGS4-Gao HTS=109.6*
Cn1c(N)c(C(=O)COC(=O)c2ccc3c(c2)C(=O)N(c2ccc(Cl)cc2)C3=O)c(=O)n(C)c1=O,98.6,12.9,103.2,97.7,99.0,x,x,x,x,x,x,
O=C(/C=C/c1ccccc1)Nc1ccc(Cl)cn1,100.0,12.3,103.5,97.3,102.1,x,x,x,x,x,x,
CCOC(=O)c1c(NC(=O)Cn2cnc([N+](=O)[O-])n2)sc2c1CCCC2,99.2,15.3,97.7,103.0,90.6,x,x,x,x,x,x,
Cc1cc(C)c2[nH]c(O)c(N=NC3=NC(=O)CS3)c2c1,115.8,11.8,283.0*[activator],u,269.6*[activator],0.4,100.2,94.7,99.7,96.6,120.0,
Cc1cccc(OS(=O)(=O)NC(=O)OCC2CCCN3CCCCC23)c1 (stereo not drawn),99.3,12.0,99.7,97.9,102.2,x,x,x,x,x,x,
Cc1cc(NC(=O)CSc2ccc3ccccc3c2)no1,x,x,x,x,x,-1.2,98.9,98.4,96.2,96.9,104.5,
O=C(COC(=O)c1ccccc1)NCc1cccs1,102.9,10.9,103.8,102.4,108.0,x,x,x,x,x,x,
O=C(Nc1ccccc1[N+](=O)[O-])C1(c2ccccc2)CCOCC1,97.4,16.4,141.1,333.5*[activator],110.3,2.0,97.8,91.3,95.0,96.1,89.3,RGS4-Gao HTS=141.1*
CCc1ccc2c(c1)c(N=NC1=NC(=O)CS1)c(O)n2C,104.4,x,107.1,105.9,100.8,x,x,x,x,x,x,
O=C(Nc1ccccc1N1CCCC1)c1cccc(Cl)c1Cl,104.8,1.9,99.9,99.2,109.7,x,x,x,x,x,x,
COc1ccc2nc(N/C(N)=N/C(=S)Nc3cccc(C)c3)nc(C)c2c1,x,7.9,x,x,x,x,x,x,x,x,x,
CC(=O)Nc1ccc(S(=O)(=O)NCC(=O)OCC(=O)N2CCN(c3ccccc3)CC2)cc1,71.3,-10.7,82.4,79.4,21.3*,-2.2,98.2,89.5,95.3,93.5,82.1,RGS4-Gao HTS=82.4*
S=C(Nc1ccc2nc(-c3ccccn3)c(-c3ccccn3)nc2c1)N1CCCCC1,99.7,1.7,100.1,98.8,100.9,x,x,x,x,x,x,
Cc1ccc2nc(-c3cc(N)cc(N)c3)oc2c1,92.9,x,84.5,80.5,87.5,x,x,x,x,x,x,
Cc1ccc2[nH]c(-c3ccccc3)cc(=O)c2c1,95.7,x,97.7,102.8,93.6,x,x,x,x,x,x,
COc1ccccc1N1CCN(C(C)C(=O)Nc2ccc(S(=O)(=O)N3CCOCC3)cc2)CC1 (stereo not drawn),103.3,8.5,98.9,98.7,103.5,x,x,x,x,x,x,
O=C(Cc1nc2ccccc2[nH]1)c1ccc(Br)cc1,98.7,9.8,99.8,u,99.6,x,x,x,x,x,x,
CCN(CC)CCN1C(=O)C(=O)/C(=C(/O)c2c(C)[nH]c(C(=O)OC)c2C)C1c1cccs1 (stereo not drawn),102.7,x,98.2,99.3,99.5,x,x,x,x,x,x,
Cc1cc(C(=O)NN)c(Cl)cc1Cl,26.8*,12.7,20.9*,u,12.7*,1.5,111.4,106.6,107.3,104.6,106.8,
CCN(CC)C(=O)CSc1nc(O)cc(=O)n1CC,96.6,x,125.6,166.5*[activator],112.9,x,x,x,x,x,x,RGS4-Gao HTS=125.6*
S=C(Nc1cccc2ccccc12)NC1CCCCC1,102.2,8.3,96.9,102.3,99.7,x,x,x,x,x,x,
O=S1(=O)[C@H]2CC3O[C@]2(C[C@@H]3c2ccc(F)cc2)CN1Cc1ccc(Cl)cc1,95.0,14.9,89.2,u,92.2,x,x,x,x,x,x,
CCOC(=O)CSc1nc2ccccc2c(=O)n1CC1CCCO1 (stereo not drawn),56.6*,x,70.8,71.8,6.7,0.4,100.7,100.0,100.2,100.6,94.7,RGS4-Gao HTS=70.8*
Cc1cc(C)c(NC(=O)CS(=O)CC(=O)Nc2ccc(F)cc2F)c(C)c1 (stereo not drawn),102.2,16.4,96.9,u,99.6,x,x,x,x,x,x,
SMILES,RGS8-Gao,Calb biofilm kill,RGS4-Gao reg,RGS7-Gao,RGS16-Gao,Avidin counter,RGS8-Gao single,RGS7-Gao single,RGS16-Gao conf,RGS4-Gao confirm,RGS19-Gao conf,others
Nc1ccc(-c2nc3ccc(N)cc3o2)cc1,47.0*,x,50.5,1.9*,40.0,0.2,106.4,105.1,107.5,103.3,105.1,RGS4-Gao HTS=50.5*
CCN(CC(=O)Nc1ccc(C(C)=O)cc1)CC(=O)Nc1cccc(OC)c1,106.9,10.8,103.3,103.4,111.4,x,x,x,x,x,x,
NC(=O)[C@@H]1CCCN1Cc1nc(Cc2ccccc2Cl)no1,101.9,15.6,101.9,101.0,104.3,x,x,x,x,x,x,
Cn1nc(C(F)(F)F)c(-c2ccc(F)cc2)c1NC(=O)c1ccco1,116.0,11.0,187.9*[activator],u,176.2*[activator],-0.2,97.0,74.0*,84.5,82.8,68.0,
CC(=O)N1CCN(c2ccc(NCc3cccs3)cc2)CC1,45.7*,x,49.6*,40.3*,30.5,1.4,105.2,103.5,101.3,99.4,108.0,
OCCC1CN(Cc2cccn2-c2nccs2)CCN1C1CCCCC1 (stereo not drawn),96.7,2.9,96.5,94.0,97.5,x,x,x,x,x,x,
O=C(NCCc1c[nH]c2ccccc12)c1c(Cl)nc2sccn12,17.3*,x,30.5*,19.1*,2.2*,-1.0,114.1,125.0,108.6,109.8,102.8,
Cc1ccc(Nc2nc(N)nc(CN3CCN(Cc4ccc5c(c4)OCO5)CC3)n2)cc1Cl,75.1,x,-9.2*,45.3*,-169.9,0.6,101.2,99.2,100.7,102.4,103.3,
O=C1CC(/C=C/c2ccncc2)=Nc2ccccc2N1,96.5,12.7,117.0,161.9*[activator],96.5,-1.7,102.3,99.5,102.9,102.3,89.2,RGS4-Gao HTS=117.0*
